Laboratory results as given in ChEMBL document CHEMBL5257020, “Discovery of a 9-mer Cationic Peptide (LTX-315) as a Potential First in Class Oncolytic Peptide” (J Med Chem, 2016).
Where a SMILES comes first, the peptide text is derived from it. [ ]: non-standard residue; d: D form. ξ: configuration not given here. Bip = N[C@@H](Cc1ccc(-c2ccccc2)cc1)C(=O)O; ξDip = NC(C(=O)O)C(c1ccccc1)c1ccccc1

Experiments:
T47D = assay: Cytotoxicity against human T47D cells assessed as inhibition of cell proliferation incubated for 4 hrs by MTS assay; type: functional, cell-based
Method in brief: (§1)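 Cells grown in RPMI-1640 with 2 mM L-glutamine and 10% FBS, plated, then held 24 h at 37 °C. Adherent lines washed once in FBS-free medium. Cells exposed 4 h at 37 °C, 5% CO2 in FBS-free medium to 10 concentrations (1/4 steps, 400 μM top). 1% Triton X-100 served as positive control. MTS/PMS added for 2 h, then OD 490 nm read. IC50 from semilog curves; three independent experiments, quadruplicate wells.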

PC-3 = assay: Cytotoxicity against human PC-3 cells assessed as inhibition of cell proliferation incubated for 4 hrs by MTS assay; type: functional, cell-based; settings: PC-3, 4 h; method in brief: as §1
Ramos = assay: Cytotoxicity against human Ramos cells assessed as inhibition of cell proliferation incubated for 4 hrs by MTS assay; type: functional, cell-based; method in brief: as §1
[1] = Cytotoxicity against human IGROV(CDDP) cells assessed as inhibition of cell proliferation incubated for 4 hrs by MTS assay; type: functional, cell-based; method in brief: as §1
Calu-6 = assay: Cytotoxicity against human Calu-6 cells assessed as inhibition of cell proliferation incubated for 4 hrs by MTS assay; type: functional, cell-based; settings: Calu-6, 4 h; method in brief: as §1
HepG2 = assay: Cytotoxicity against human HepG2 cells assessed as inhibition of cell proliferation incubated for 4 hrs by MTS assay; type: functional, cell-based; settings: HepG2, 4 h; method in brief: as §1
U-937 = assay: Cytotoxicity against human U-937 cells assessed as inhibition of cell proliferation incubated for 4 hrs by MTS assay; type: functional, cell-based; settings: U-937, 4 h; method in brief: as §1
RPMI-8226 = assay: Cytotoxicity against human RPMI-8226 cells assessed as inhibition of cell proliferation incubated for 4 hrs by MTS assay; type: functional, cell-based; settings: RPMI-8226, 4 h; method in brief: as §1
A20 = assay: Cytotoxicity against mouse A20 lymphoma cells assessed as inhibition of cell proliferation incubated for 4 hrs by MTT assay; type: functional, cell-based; settings: A20, 4 h
Method in brief: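 Murine A20 cells cultured in RPMI-1640 with 2 mM L-glutamine, 1.5 g/L sodium bicarbonate, 4.5 g/L glucose, 10 mM HEPES, 1.0 mM sodium pyruvate, 0.05 mM 2-mercaptoethanol and 10% FBS, without antibiotics, at 37 °C, 5% CO2. IC50 from three or more independent measurements, given as mean ± SD.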

HL-60 = assay: Cytotoxicity against human HL-60 cells assessed as inhibition of cell proliferation incubated for 4 hrs by MTS assay; type: functional, cell-based; settings: HL-60, 4 h; method in brief: as §1
SH-SY5Y = assay: Cytotoxicity against human SH-SY5Y cells assessed as inhibition of cell proliferation incubated for 4 hrs by MTS assay; type: functional, cell-based; method in brief: as §1
COLO 205 = assay: Cytotoxicity against human COLO 205 cells assessed as inhibition of cell proliferation incubated for 4 hrs by MTS assay; type: functional, cell-based; settings: COLO 205, 4 h; method in brief: as §1
HT-29 = assay: Cytotoxicity against human HT-29 cells assessed as inhibition of cell proliferation incubated for 4 hrs by MTS assay; type: functional, cell-based; settings: HT-29, 4 h; method in brief: as §1
Malme-3M = assay: Cytotoxicity against human Malme-3M cells assessed as inhibition of cell proliferation incubated for 4 hrs by MTS assay; type: functional, cell-based; method in brief: as §1
MDA-MB-231 = assay: Cytotoxicity against human MDA-MB-231 cells assessed as inhibition of cell proliferation incubated for 4 hrs by MTS assay; type: functional, cell-based; settings: MDA-MB-231, 4 h; method in brief: as §1
MDA-MB-435S = assay: Cytotoxicity against human MDA-MB-435S cells assessed as inhibition of cell proliferation incubated for 4 hrs by MTS assay; type: functional, cell-based; method in brief: as §1
[2] = Cytotoxicity against human MRC5 cells assessed as inhibition of cell proliferation incubated for 4 hrs by MTT assay; type: toxicity, cell-based
Method in brief: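 MRC-5 human embryonic lung fibroblasts cultured in MEM with 2 mM L-glutamine and 10% FBS, without antibiotics, at 37 °C in humidified 5% CO2. Cultures were tested for mycoplasma. IC50 from three or more independent measurements, given as mean ± SD.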

[3] = Cytotoxicity against human U-87 MG cells assessed as inhibition of cell proliferation incubated for 4 hrs by MTS assay; type: functional, cell-based, U-87MG ATCC; method in brief: as §1
[4] = Cytotoxicity against human Hs 445 cells assessed as inhibition of cell proliferation incubated for 4 hrs by MTS assay; type: functional, cell-based; settings: Hs 445, 4 h; method in brief: as §1
Toledo = assay: Cytotoxicity against human Toledo cells assessed as inhibition of cell proliferation incubated for 4 hrs by MTS assay; type: functional, cell-based; method in brief: as §1
[5] = Cytotoxicity against human MINO cells assessed as inhibition of cell proliferation incubated for 4 hrs by MTS assay; type: functional, cell-based; method in brief: as §1
Raji = assay: Cytotoxicity against human Raji cells assessed as inhibition of cell proliferation incubated for 4 hrs by MTS assay; type: functional, cell-based; method in brief: as §1
KARPAS-299 = assay: Cytotoxicity against human KARPAS-299 cells assessed as inhibition of cell proliferation incubated for 4 hrs by MTS assay; type: functional, cell-based; settings: KARPAS-299, 4 h; method in brief: as §1
A498 = assay: Cytotoxicity against human A498 cells assessed as inhibition of cell proliferation incubated for 4 hrs by MTS assay; type: functional, cell-based; settings: A498, 4 h; method in brief: as §1
SK-N-AS = assay: Cytotoxicity against human SK-N-AS cells assessed as inhibition of cell proliferation incubated for 4 hrs by MTS assay; type: functional, cell-based; method in brief: as §1
K562 [6] = assay: Cytotoxicity in imatinib resistant human K562 cells assessed as inhibition of cell proliferation incubated for 4 hrs by MTS assay; type: functional, cell-based; settings: K562, 4 h
Method in brief: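 Oncodesign panel MTS/PMS assay. Cells in RPMI-1640 + 10% FBS. After 24 h pre-plating, adherent lines washed in FBS-free medium. Cells exposed 4 h at 37 °C in FBS-free medium to 10 concentrations, 1/4 dilutions from 400 μM top. Triton X-100 (1% final) positive control. MTS/PMS added, 2 h, OD 490 nm. IC50 from semilog curves. Three independent experiments, quadruplicate wells.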

[7] = Cytotoxicity against human MRC5 cells assessed as inhibition of cell proliferation incubated for 4 hrs by MTS assay; type: toxicity, cell-based; method in brief: as §1
SK-OV-3 = assay: Cytotoxicity against human SK-OV-3 cells assessed as inhibition of cell proliferation incubated for 4 hrs by MTS assay; type: functional, cell-based; settings: SK-OV-3, 4 h; method in brief: as §1
HL60/ADR = assay: Cytotoxicity against human HL60/ADR cells assessed as inhibition of cell proliferation incubated for 4 hrs by MTS assay; type: functional, cell-based; method in brief: as §1
K562 [8] = assay: Cytotoxicity against human K562 cells assessed as inhibition of cell proliferation incubated for 4 hrs by MTS assay; type: functional, cell-based; settings: K562, 4 h; method in brief: as §1
SK-MEL-2 = assay: Cytotoxicity against human SK-MEL-2 cells assessed as inhibition of cell proliferation incubated for 4 hrs by MTS assay; type: functional, cell-based; settings: SK-MEL-2, 4 h; method in brief: as §1
PANC-1 = assay: Cytotoxicity against human PANC-1 cells assessed as inhibition of cell proliferation incubated for 4 hrs by MTS assay; type: functional, cell-based; settings: PANC-1, 4 h; method in brief: as §1
SK-HEP1 = assay: Cytotoxicity against human SK-HEP1 cells assessed as inhibition of cell proliferation incubated for 4 hrs by MTS assay; type: functional, cell-based; settings: SK-HEP1, 4 h; method in brief: as §1
NCI-H460 = assay: Cytotoxicity against human NCI-H460 cells assessed as inhibition of cell proliferation incubated for 4 hrs by MTS assay; type: functional, cell-based; settings: NCI-H460, 4 h; method in brief: as §1
A549 = assay: Cytotoxicity against human A549 cells assessed as inhibition of cell proliferation incubated for 4 hrs by MTS assay; type: functional, cell-based; settings: A549, 4 h; method in brief: as §1
CCRF-CEM = assay: Cytotoxicity against human CCRF-CEM cells assessed as inhibition of cell proliferation incubated for 4 hrs by MTS assay; type: functional, cell-based; method in brief: as §1

| Structure (SMILES) | IC50 (T47D) [µM] | IC50 (PC-3) [µM] | IC50 (Ramos) [µM] | IC50 [1] [µM] | IC50 (Calu-6) [µM] | IC50 (HepG2) [µM] | IC50 (U-937) [µM] | IC50 (RPMI-8226) [µM] | IC50 (A20) [µM] | IC50 (HL-60) [µM] | IC50 (SH-SY5Y) [µM] | IC50 (COLO 205) [µM] | IC50 (HT-29) [µM] | IC50 (Malme-3M) [µM] | IC50 (MDA-MB-231) [µM] | IC50 (MDA-MB-435S) [µM] | IC50 at 4 h [2] [µM] | IC50 [3] [µM] | IC50 [4] [µM] | IC50 (Toledo) [µM] | other results |
| --- | --- | --- | --- | --- | --- | --- | --- | --- | --- | --- | --- | --- | --- | --- | --- | --- | --- | --- | --- | --- | --- |
| NCCCC[C@H](NC(=O)[C@H](Cc1c[nH]c2ccccc12)NC(=O)[C@H](Cc1c[nH]c2ccccc12)NC(=O)[C@H](CCCCN)NC(=O)[C@H](CCCCN)NC(=O)[C@H](Cc1c[nH]c2ccccc12)NC(=O)[C@H](Cc1ccc(-c2ccccc2)cc1)NC(=O)[C@H](CCCCN)NC(=O)[C@@H](N)CCCCN)C(N)=O (H-KK[Bip]WKKWWK-NH2) | 2.4 | 10.1 | 3.8 | 6.6 | 4.9 | 8.7 | 2.7 | 4.1 | 8.3 | 6.1 | 8.8 | 5.7 | 8.9 | 7.1 | 9.3 | 9.8 | 87 | 16.9 | 2.5 | 5.4 | IC50 [5]: 5.9 µM; IC50 (Raji): 8.7 µM; IC50 (KARPAS-299): 8.7 µM; IC50 (A498): 6.4 µM; IC50 (SK-N-AS): 6 µM; IC50 (K562 [6]): 7.6 µM; IC50 at 4 h [7]: 27.9 µM; IC50 (SK-OV-3): 12.6 µM; IC50 (HL60/ADR): 4.9 µM; IC50 (K562 [8]): 7.4 µM; IC50 (SK-MEL-2): 11 µM; IC50 (PANC-1): 9.5 µM; IC50 (SK-HEP1): 7.9 µM; IC50 (NCI-H460): 8.7 µM; IC50 (A549): 7.8 µM; IC50 (CCRF-CEM): 5.3 µM |
| NCCCC[C@H](NC(=O)[C@H](Cc1c[nH]c2ccccc12)NC(=O)[C@H](CCCCN)NC(=O)[C@H](CCCCN)NC(=O)C(NC(=O)[C@H](Cc1c[nH]c2ccccc12)NC(=O)[C@H](CCCCN)NC(=O)[C@H](CCCCN)NC(=O)[C@@H](N)Cc1c[nH]c2ccccc12)C(c1ccccc1)c1ccccc1)C(N)=O (stereo partly drawn) (H-WKKW[ξDip]KKWK-NH2) | 4.8 | 14.1 | 5.4 | 6.4 | 6.9 | 20.1 | 5.3 | 6 | 16 | 8 | 12.7 | 8.7 | 11 | 12.4 | 13 | 14.1 | 122 | 17.3 | 6.5 | 7.7 | IC50 [5]: 9.5 µM; IC50 (Raji): 12.5 µM; IC50 (KARPAS-299): 11.6 µM; IC50 (A498): 13.9 µM; IC50 (SK-N-AS): 10.4 µM; IC50 (K562 [6]): 9 µM; IC50 at 4 h [7]: 28 µM; IC50 (SK-OV-3): 18.1 µM; IC50 (HL60/ADR): 10.5 µM; IC50 (K562 [8]): 8.2 µM; IC50 (SK-MEL-2): 18.4 µM; IC50 (PANC-1): 17.1 µM; IC50 (SK-HEP1): 15.6 µM; IC50 (NCI-H460): 9 µM; IC50 (A549): 10.4 µM; IC50 (CCRF-CEM): 7.8 µM |
| NCCCC[C@H](NC(=O)C(NC(=O)[C@H](Cc1c[nH]c2ccccc12)NC(=O)[C@H](CCCCN)NC(=O)[C@H](CCCCN)NC(=O)[C@H](Cc1c[nH]c2ccccc12)NC(=O)[C@H](Cc1c[nH]c2ccccc12)NC(=O)[C@H](CCCCN)NC(=O)[C@@H](N)CCCCN)C(c1ccccc1)c1ccccc1)C(N)=O (stereo partly drawn) (H-KKWWKKW[ξDip]K-NH2) | 1.2 | 4.4 | 1.7 | 3.2 | 2.1 | 6.7 | 1.2 | 1.9 | 8.3 | 2.1 | 3.3 | 2.6 | 3.3 | 3.3 | 3.6 | 3.1 | 34.3 | 6.6 | 1.7 | 2.3 | IC50 [5]: 3.7 µM; IC50 (Raji): 4.9 µM; IC50 (KARPAS-299): 4.8 µM; IC50 (A498): 2.9 µM; IC50 (SK-N-AS): 2.5 µM; IC50 (K562 [6]): 3 µM; IC50 at 4 h [7]: 9.2 µM; IC50 (SK-OV-3): 7.2 µM; IC50 (HL60/ADR): 3 µM; IC50 (K562 [8]): 3 µM; IC50 (SK-MEL-2): 5.2 µM; IC50 (PANC-1): 3.8 µM; IC50 (SK-HEP1): 5.1 µM; IC50 (NCI-H460): 3.4 µM; IC50 (A549): 2.8 µM; IC50 (CCRF-CEM): 2.6 µM |
